High-throughput results as filed in PubChem.
Insulin prom up – MIN6 insulin promoter up-regulation | MIN6 insulin promoter-GFP reporter, high-content imaging; stronger effect = higher value | z-score at 5 µM | 190,000 compounds, 0.3% hits | AID 1625;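 active means z-score above 3 at 5 µM with at least 500 cells counted in the well; inconclusive means wells under 500 cells, flagged as cytotoxic or low count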
Furin inhibitor – blocks human furin protease activity | inhibition, % at 20 µM or 30 µM | 220,000 compounds, 0.061% hits | AID 463115 | purified furin, fluorogenic substrate cleavage; in the data active means inhibition above about 25%
Target sequence (P09958 108-714 limits assumed): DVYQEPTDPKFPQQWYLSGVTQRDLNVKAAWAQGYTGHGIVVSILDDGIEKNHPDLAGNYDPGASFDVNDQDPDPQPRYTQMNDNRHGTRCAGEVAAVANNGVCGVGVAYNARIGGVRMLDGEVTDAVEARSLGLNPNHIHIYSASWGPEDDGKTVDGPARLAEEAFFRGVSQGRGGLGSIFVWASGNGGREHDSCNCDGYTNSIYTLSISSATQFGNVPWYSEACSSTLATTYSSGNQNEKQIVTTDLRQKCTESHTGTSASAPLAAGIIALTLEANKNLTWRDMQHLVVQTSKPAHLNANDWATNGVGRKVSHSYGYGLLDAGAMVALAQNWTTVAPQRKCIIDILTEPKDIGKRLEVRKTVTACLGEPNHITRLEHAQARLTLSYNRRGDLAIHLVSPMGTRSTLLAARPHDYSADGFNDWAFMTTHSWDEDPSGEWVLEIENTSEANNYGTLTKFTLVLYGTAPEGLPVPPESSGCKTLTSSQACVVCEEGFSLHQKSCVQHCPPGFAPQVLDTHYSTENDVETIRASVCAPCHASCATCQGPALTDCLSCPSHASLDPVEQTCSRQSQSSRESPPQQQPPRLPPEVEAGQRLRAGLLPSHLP
HSV replic up – increases HSV replication in cells. HSV replication augmentation in cells, fold increase. maximum fold increase. 220,000 compounds, 0.005% hits; in the data active means maximum fold increase above about 1.5; inconclusive means no clear call, values can overlap the other calls; tested in PC3 cells
Autophagy mod – alters autophagy in cells. MEF GFP-LC3 puncta imaging; test concentration mostly 10 µM. calls only at 10 µM (by protocol). 190,000 compounds, 0.98% hits. AID 463193;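 active means percentage of spot-positive cells more than 3 SD above its plate mean, without a fluorescence outlier flag or 80% toxicity; inconclusive means no clear call, values can overlap the other calls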;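 further: spot-positive cell cutoff set from DMSO-treated cells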
MT stabilizer – microtubule stabilizers in HeLa cells | HeLa tubulin immunostaining HCS, 24 h; share of cells brighter than vehicle mean+2SD | % tubulin-high responders, % at 10 µM | 200,000 compounds, 0.83% hits | AID 2205;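 active means plate Z-score above 3 for both tubulin-high and condensed-nucleus cell shares, with cell loss under 80%, at 10 µM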;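 further: anti alpha tubulin signal scored within the nucleus-defined area of each cell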
b-catenin transl – alters nuclear translocation of beta-catenin in HeLa cells | immunofluorescence imaging | nuclear translocation activity, % at 5 µM | 190,000 compounds, 0.3% hits | AID 1665;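 active means nuclear translocation activity above 50% at 5 µM, with a well cell count of 50 or more; inconclusive means wells under 50 cells across six images, flagged as toxic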;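 further: per-cell ratio of nuclear to cytoplasmic median beta-catenin stain intensity; plate controls were DMSO negative control for no effect and GSK-3 inhibitor IX positive control for full effect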
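Test system: human HeLa cell line; Doses: 5 µM primary, 0.02–20 µM confirmation; Incubation: 24 h compound exposure, 37°C; Detection: beta-catenin immunofluorescence imaging with DAPI; Read-out: beta-catenin nuclear/cytoplasmic ratio, % activation.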
The depositor's hits bear a star; i = inactive; ? = inconclusive; . = no result given; + = active, no number. Shown are actives, neighbours in structure and some others; about 1.9% of the full set was active somewhere.

SMILES | Insulin prom up | Furin inhibitor | HSV replic up | Autophagy mod | MT stabilizer | b-catenin transl
COc1ccc(-c2nnnn2-c2ccccc2OC)cc1 | 0.28 | -24 | i | i | 20* | 2
COc1ccc(C2C=C(c3ccccc3)Nc3nnnn32)cc1 (centres undefined) | -1.3 | -17 | i | i | 5 | -4
CC1CCN(S(=O)(=O)N2CCC(C(=O)NCc3cccs3)CC2)CC1 | -1.2 | -23 | i | + | 5 | -5
CCOc1ccc(-c2nc(N)ncc2Oc2ccccc2Br)c(O)c1 | 0.72 | -14 | i | i | 2 | .
Cc1[nH]c2ccccc2c1SCC(=O)NNC(=O)Nc1ccc(OC(F)(F)F)cc1 | 0.33 | -16 | i | . | . | -1
CCOC(=O)c1ccccc1NS(=O)(=O)c1ccccc1 | 0.09 | -18 | i | i | 3 | -1
CSc1ccc(/C=N/NC(=O)c2ccccc2Cl)cc1 | 0.02 | -10 | i | i | 15* | 3
Cc1ccc(-n2cnc3sc(C)c(C)c3c2=O)cc1 | -0.21 | -23 | i | i | 3 | 0
Cn1nc(C(F)(F)F)c(C(=O)Nc2ccc(Cl)cc2)c1Cl | 0.1 | -14 | i | i | 2 | 2
CCOc1ccccc1NC(=O)CN(c1ccc(OC)cc1)S(=O)(=O)c1c(C)noc1C | 0.96 | -5 | i | + | 17* | 2
CO/N=C\CC(=O)Nc1ccc(Cl)c(Cl)c1 | . | -18 | i | i | 26* | 49
CCCCC(=O)c1ccc(O)cc1O | . | -13 | i | + | 3 | .
Cc1sc2ncnc(OCC(=O)N3CC(=O)Nc4ccccc43)c2c1C | 0.66 | -20 | i | i | 2 | 0
O=C1N=C(N2CCOCC2)S/C1=C\c1ccc(-c2ccccc2Cl)o1 | -0.08 | -6 | i | + | 8 | -1
COC(=O)N/N=C/c1cn(Cc2ccc(F)cc2)c2ccccc12 | 0.32 | -14 | i | . | . | 0
COC(=O)/C(=C1/Oc2cc(C)oc(=O)c2S1)C(F)(F)F | 0.37 | -25 | i | + | 4 | 0
C=CCn1c(-c2oc3nc(-c4ccccc4)cc(-c4ccccc4)c3c2N)n[nH]c1=S | 5.6* | -6 | i | i | 1 | .
OC(CNCc1ccc(F)cc1)(c1ccc(F)cc1)c1ccc(F)cc1 | . | -18 | i | i | 1 | .
COc1ccccc1-c1cc(C(=O)N/N=C/c2cccs2)c2ccccc2n1 | . | -7 | . | i | 2 | .
O=S(=O)(NC(=S)NC1CCCCC1)c1ccc(Br)cc1 | 0.59 | -24 | i | i | 1 | -1
COC(=O)c1cn(CCOc2ccccc2)c2ccccc12 | 0.63 | -17 | i | + | 6 | 1
CCN(CC)c1ccc(/C=C2\CCC(/C=C(\C#N)C(=O)Nc3ccccc3F)=C2N2CCOCC2)cc1 | 0.38 | -13 | i | i | 57 | 2
CCC(=O)n1nc(-c2ccc(Cl)cc2)nc1NCc1ccccc1 | 0.71 | 0 | i | + | 8 | .
O=C1C=CC[C@H](/C=C/C[C@@H](O)C[C@H](O)CCc2ccccc2)O1 | . | . | i | . | . | .
O=C(N/N=C/c1ccc[nH]1)c1cc(-c2cccs2)nc2ccccc12 | -0.61 | -10 | i | i | 4 | 0
SMILES | Insulin prom up | Furin inhibitor | HSV replic up | Autophagy mod | MT stabilizer | b-catenin transl
CCCn1c(SCC(=O)NC(C)(C)C)nnc1-c1ccco1 | -0.06 | -25 | i | i | 3 | 3
COc1ccccc1[C@@H]1C(c2cccc(C)c2)=NN(c2ccccc2)[C@H]1C(=O)N1CCOC1=O | 0.35 | -20 | i | i | 3 | .
COc1ccc(C(=O)c2cc([N+](=O)[O-])ccc2N2CCN(C)CC2)cc1 | 0.64 | -5 | i | + | 14* | 74*
Cc1ccc(Nc2nc(-c3ccc(S(=O)(=O)N4CCCC4)cc3)cs2)cc1C | -2.9 | -5 | i | i | 4 | 2
CCc1ccc2nc(SCC(=O)Nc3ccccc3N3CCOCC3)c(C#N)cc2c1 | 2.2 | -20 | i | . | . | 19
CCOC(=O)c1c(C)[nH]c(C(=O)N/N=C/c2ccc(Br)cc2)c1C | -0.78 | -13 | . | i | 8 | 121*
Cc1noc(C)c1CN(C(=S)NC1CC1)c1ccccc1 | -0.35 | -22 | i | i | 3 | -1
C=CCNC(=O)C(=O)NCCOc1ccccc1Cl | 0.81 | -20 | i | i | 23* | 3
N#C/C(=C/c1ccc(N2CCCCCC2)o1)c1cccc(F)c1 | . | -7 | i | + | 2 | 0
CC1=CC2=NC(=O)/C(=C\c3ccc(-c4ccc(Cl)cc4)o3)C(=N)N2O1 | -0.03 | -4 | i | + | 5 | 3
CC1(C)CC(=O)C=C(NCc2ccc(C(=O)O)cc2)C1 | 0.16 | -19 | i | . | . | -1
O=C(c1c[nH]c(C(=O)N2CCN(c3ccccc3F)CC2)c1)c1cccc(Cl)c1Cl | 0.88 | -15 | i | i | 23* | 0
CCN(CC)S(=O)(=O)c1ccc(/C=C/C(=O)OCC(=O)N(C(C)C)C(C)C)cc1 | -0.44 | -20 | i | i | 2 | -1
CC1CCCCN1CCNC(=O)Cn1nc(-c2ccccc2)ccc1=O (centres undefined) | 0.27 | -6 | i | + | 4 | .
COc1ccc2cc(CN(CC3CCCO3)C(=O)Nc3ccccc3OC)c(=O)[nH]c2c1 (centres undefined) | 0.1 | -8 | i | i | 23* | -1
O=C(Nc1ccc(N2CCN(C(=O)c3ccccc3)CC2)cc1)c1ccc([N+](=O)[O-])o1 | . | -16 | i | i | 15* | 1
c1ccc(CCNc2ncnc3nc[nH]c23)cc1 | 1.1 | -4 | i | i | 3 | 0
O=C(O)c1ccccc1-n1c2ccccc2c2ccccc21 | -0.19 | -17 | i | . | . | -4
c1ccc(CCNc2nc3ccccc3n3nnnc23)cc1 | 0.88 | -22 | . | + | 3 | -1
COc1ccccc1/C=C/C(=O)c1c2c(c(C)[nH]c1=O)CCCC2 | 1.8 | -4 | i | + | 12 | 2
O=C(Nc1cccc(F)c1)NC1CCN(Cc2ccccc2)CC1 | -0.99 | -26 | i | i | 6 | 7
COC(=O)c1ccc(NC(=O)CN2CCN(c3ccc(Cl)cc3)CC2)cc1 | 1.7 | -11 | i | + | 3 | 1
COc1ccc(N2CCN(C(=O)Cn3cnc4c(cnn4-c4ccc(C)cc4)c3=O)CC2)cc1 | -0.58 | 0 | i | + | 4 | 0
COc1ccc2cc(CN(C(=O)Nc3ccccc3OC)C3CCCC3)c(=O)[nH]c2c1 | -0.1 | -5 | i | i | 4 | 0
Cc1sc2nc(C(C)C)nc(SCC(=O)N3c4ccccc4CC3C)c2c1C (centres undefined) | -0.73 | 3 | i | + | 5 | 0
